Laboratory results from ChEMBL document CHEMBL3792381, “Amine-free melanin-concentrating hormone receptor 1 antagonists: Novel 1-(1H-benzimidazol-6-yl)pyridin-2(1H)-one derivatives and design to avoid CYP3A4 time-dependent inhibition” (Bioorg Med Chem, 2016).

Assays:
[1] = biological target: Melanin-concentrating hormone receptor 1 (Rattus norvegicus, UniProt P97639); assay: Displacement of [125I]-MCH(4-19) from rat MCHR1 expressed in CHO cell membranes after 1 hr by liquid scintillation counting
Sequence of Melanin-concentrating hormone receptor 1 (Rattus norvegicus, UniProt P97639) (P97639 whole entry): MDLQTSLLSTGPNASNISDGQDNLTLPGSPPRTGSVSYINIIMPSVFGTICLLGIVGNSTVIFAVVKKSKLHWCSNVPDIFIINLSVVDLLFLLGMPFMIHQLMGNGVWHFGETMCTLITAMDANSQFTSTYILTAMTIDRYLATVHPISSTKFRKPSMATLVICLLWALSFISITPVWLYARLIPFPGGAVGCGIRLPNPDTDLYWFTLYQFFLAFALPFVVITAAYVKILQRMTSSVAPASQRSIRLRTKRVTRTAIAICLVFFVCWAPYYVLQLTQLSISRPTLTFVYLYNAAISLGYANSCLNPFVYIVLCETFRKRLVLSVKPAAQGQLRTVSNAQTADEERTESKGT
Method in brief: (§1)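 Membranes from CHO cells stably expressing human or rat MCHR1, prepared by homogenization and 100,000×g centrifugation, in 20 mM Tris-HCl pH 7.5 with 5 mM EDTA and protease inhibitors. Incubated with test compound and [125I]-MCH(4–19) for 1 h at room temperature. Filtered on PEI-treated GF/C filters and counted by scintillation. Nonspecific binding defined with cold MCH(1–19). IC50 from duplicate experiment.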

[2] = biological target: Melanin-concentrating hormone receptor 1 (Homo sapiens, UniProt Q99705); assay: Displacement of [125I]-MCH(4 to 19) from human MCHR1 expressed in CHO cell membranes after 1 hr by liquid scintillation counting; method in brief: as §1
Sequence of Melanin-concentrating hormone receptor 1 (Homo sapiens, UniProt Q99705) (Q99705 whole entry): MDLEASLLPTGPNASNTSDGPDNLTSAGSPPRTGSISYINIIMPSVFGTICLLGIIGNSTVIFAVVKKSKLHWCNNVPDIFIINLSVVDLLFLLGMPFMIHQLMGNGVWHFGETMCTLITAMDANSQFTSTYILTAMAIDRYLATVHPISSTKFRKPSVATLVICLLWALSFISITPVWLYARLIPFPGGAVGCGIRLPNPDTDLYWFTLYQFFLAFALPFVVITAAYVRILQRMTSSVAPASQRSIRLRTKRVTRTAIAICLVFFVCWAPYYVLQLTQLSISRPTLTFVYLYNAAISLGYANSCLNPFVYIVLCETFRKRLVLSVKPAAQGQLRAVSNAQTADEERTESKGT

CYP3A4 = CYP3A4 (Homo sapiens, UniProt P08684); assay: Time dependent inhibition of CYP3A4 in human liver microsomes assessed as conversion of testosterone to 6beta-hydroxytestosterone by measuring remaining activity at 30 uM by UPLC analysis in presence of NADPH generating system; format: ADME; conditions: read-out: Activity
Sequence of CYP3A4 (P08684 whole entry): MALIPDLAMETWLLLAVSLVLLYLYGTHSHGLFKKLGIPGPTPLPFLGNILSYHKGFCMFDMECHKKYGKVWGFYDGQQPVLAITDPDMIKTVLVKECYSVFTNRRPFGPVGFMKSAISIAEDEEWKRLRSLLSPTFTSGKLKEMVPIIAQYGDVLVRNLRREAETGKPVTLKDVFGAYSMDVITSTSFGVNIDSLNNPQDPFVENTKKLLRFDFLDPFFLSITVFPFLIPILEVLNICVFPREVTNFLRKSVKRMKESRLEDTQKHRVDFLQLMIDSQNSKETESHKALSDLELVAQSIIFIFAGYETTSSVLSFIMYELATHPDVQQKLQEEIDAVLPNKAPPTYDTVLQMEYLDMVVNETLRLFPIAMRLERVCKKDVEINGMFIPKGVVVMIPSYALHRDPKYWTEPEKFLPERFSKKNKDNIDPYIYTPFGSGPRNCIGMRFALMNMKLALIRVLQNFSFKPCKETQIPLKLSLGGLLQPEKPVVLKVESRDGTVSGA
Method in brief: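 Single-point assay: test compound at 30 µM preincubated with human liver microsomes at 37 °C in phosphate buffer pH 7.4 with an NADPH-generating system. Residual CYP3A4 activity then measured as testosterone 6β-hydroxylation by UPLC. Percent remaining = activity with preincubation (% of DMSO control) over activity without preincubation; n = 2.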

Cytochrome P450 3A4 = Cytochrome P450 3A4 (Homo sapiens, UniProt P08684); assay: Time dependent inhibition of CYP3A4 in human liver microsomes at 10 uM; format: ADME
Sequence of Cytochrome P450 3A4 (P08684 whole entry): as above

Rattus norvegicus [3] = assay: Anorectic effect in DIO-F344/Jcl rat assessed as cumulative food intake at 1 mg/kg, po dosed for 2 weeks and measured every 2 or 3 days relative to vehicle control; format: functional
Method in brief: (§2)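 Male DIO-F344 rats (41 weeks old), on high-fat diet D12451 from 5 weeks of age, singly housed, given powder high-fat diet, habituated to oral dosing with tap water, grouped by day-0 food intake and body weight. Oral gavage once daily, suspended in 0.5% methylcellulose at 2 mL/kg, 1–3 h before dark onset, for 2 weeks (n = 5 or 6). Body weight taken before dosing, expressed as % of initial. Food intake every 2 or 3 days. Vehicle-treated and sibutramine-treated groups included.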

Rattus norvegicus [4] = assay: Antiobesity activity in DIO-F344/Jcl rat assessed as reduction in body weight at 1 mg/kg, po dosed for 2 weeks and measured every 2 or 3 days relative to vehicle control; format: functional; parameters: scale not given: the % may be the effect or the level left; method in brief: as §2

Q: What does the source list for `Cn1c(C2CCC2)nc2ccc(-n3ccc(OCc4ccc(F)cc4)cc3=O)cc21`?
A: IC50 [1]: 210 nM; IC50 [2]: 240 nM

Q: With `Cn1c(C2CC2)nc2ccc(-n3ccc(OCc4cccs4)cc3=O)cc21` as the compound, how does the IC50 [1] read?
A: The IC50 was 120 nM.

Q: What about the IC50 [2] of the same compound?
A: The IC50 was 76 nM.

Q: Which IC50 [1] does the source give for `Cn1c(C2CC2)nc2ccc(-n3ccc(OCc4ncc(Cl)cn4)cc3=O)cc21` here?
A: Its IC50 is 900 nM.

Q: What about the IC50 [2] of the same compound?
A: The IC50 was greater than 1000 nM.

Q: For `Cn1c(C2CC2)nc2ccc(-n3ccc(OCc4csc(C(F)(F)F)c4)cc3=O)cc21`, which IC50 [1] is on record?
A: Its IC50 is 29 nM.

Q: What about the activity at 30 µM (CYP3A4) of the same compound?
A: Its activity at 30 µM is 96%.

Q: What about the IC50 [2] of the same compound?
A: Its IC50 is 41 nM.

Q: How did the IC50 [1] turn out when `Cn1c(C2CCCC2)nc2ccc(-n3ccc(OCc4ccc(F)cc4)cc3=O)cc21` was run?
A: Its IC50 is 460 nM.

Q: And the IC50 [2]?
A: Its IC50 is 600 nM.

Q: Which results are given for `Cn1c(C2CC2)nc2ccc(-n3ccc(OCc4ccccc4Cl)cc3=O)cc21`?
A: IC50 [1]: 140 nM; IC50 [2]: 160 nM

Q: How did the IC50 [1] turn out when `Cn1c(C2CC2)nc2ccc(-n3ccc(OCc4ccccc4)cc3=O)cc21` was run?
A: The IC50 was 43 nM.

Q: And the IC50 [2]?
A: Its IC50 is 45 nM.

Q: Which IC50 [1] does the source give for `Cn1c(C2CC2)nc2ccc(-n3ccc(OCc4cc(C(F)(F)F)cs4)cc3=O)cc21` here?
A: The IC50 was 17 nM.

Q: What about the activity at 30 µM (CYP3A4) of the same compound?
A: The activity at 30 µM was 87%.

Q: What about the IC50 [2] of the same compound?
A: The IC50 was 34 nM.

Q: `CCn1c(C2CC2)nc2ccc(-n3ccc(OCc4ccc(Cl)cc4)cc3=O)cc21` was tested. Which IC50 [1] did it give?
A: The IC50 was 34 nM.

Q: And the IC50 [2]?
A: The IC50 was 37 nM.

Q: With `Cc1c(C2CC2)nc2ccc(-n3ccc(OCc4ccc(Cl)cc4)cc3=O)cn12` as the compound, how does the “inhibition (INH)” value (Cytochrome P450 3A4) read?
A: The value was “Active”.

Q: How did the IC50 [1] turn out when `Cc1nc2ccc(-n3ccc(OCc4ccc(F)cc4)cc3=O)cc2n1C` was run?
A: Its IC50 is 65 nM.

Q: What about the IC50 [2] of the same compound?
A: Its IC50 is 77 nM.

Q: What does the source list for `Cn1c(C2CC2)nc2ccc(-n3ccc(OCc4ccc(F)cc4)cc3=O)cc21`?
A: IC50 [1]: 28 nM; IC50 [2]: 40 nM

Q: Which IC50 [1] does the source give for `Cn1c(C2CC2)nc2ccc(-n3ccc(OCc4ccc(Cl)cn4)cc3=O)cc21` here?
A: The IC50 was 47 nM.

Q: What about the IC50 [2] of the same compound?
A: The IC50 was 73 nM.

Q: What does the source list for `CC(C)CC(N(C)C)C1(c2ccc(Cl)cc2)CCC1` (centres undefined) [SIBUTRAMINE]?
A: Activity (Rattus norvegicus [3]): 18.7%; Activity (Rattus norvegicus [4]): 3.1%
